From ChEMBL document CHEMBL2346602, “A potent bivalent Smac mimetic (SM-1200) achieving rapid, complete, and durable tumor regression in mice” (J Med Chem, 2013)
The source made the active and inactive calls. The calls are words filed in the database; no cut-off is given here.

Legend:
[1] = Elimination half life in Sprague-Dawley rat at 1 mg/kg, iv; format: ADME, organism-based; parameters: dose 1 mg/kg, route intravenous; settings: in vivo, read-out: beta t1/2 (converted)
MDA-MB-231 [2] = assay: Induction of apoptosis in human MDA-MB-231 cells assessed as cIAP1 degradation at 0.3 nM after 24 hrs by Western blot analysis; format: functional, cell-based
Procedure, shortened: (§1)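 MDA-MB-231 cells were treated 24 h with graded concentrations. Lysates were made in Tris/NaCl/EDTA/SDS/NP-40 buffer with PMSF and protease inhibitors on ice, then run on 4−20% SDS-PAGE and blotted to PVDF. Blots were probed for cIAP1, cleaved PARP, and caspase-8, -9 and -3 (full-length and cleaved), with HRP chemiluminescent detection.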

MDA-MB-231 [3] = assay: Induction of apoptosis in human MDA-MB-231 cells assessed as PARP cleavage after 24 hrs by Western blot analysis; format: functional, cell-based; procedure, shortened: as §1
MDA-MB-231 [4] = assay: Induction of apoptosis in human MDA-MB-231 cells assessed as caspase-3 cleavage after 24 hrs by Western blot analysis; format: functional, cell-based; procedure, shortened: as §1
Rattus norvegicus [5] = assay: Apparent volume of distribution during terminal phase in Sprague-Dawley rat at 1 mg/kg, iv; format: ADME, organism-based; parameters: dose 1 mg/kg, route intravenous; settings: in vivo
MDA-MB-231 [6] = assay: Induction of apoptosis in human MDA-MB-231 cells assessed as apoptotic cells at 10 nM after 24 hrs by trypan blue assay relative to control; format: functional
Procedure, shortened: (§2)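 MDA-MB-231 cells were exposed to graded compound concentrations for 24 h and viability scored by trypan blue exclusion. Blue or morphologically unhealthy cells counted as dead. At least 100 cells per treatment were scored, in triplicate.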

[7] = AUC in Sprague-Dawley rat at 1 mg/kg, iv; format: ADME, organism-based; parameters: dose 1 mg/kg, route intravenous; settings: plasma
MDA-MB-231 [8] = assay: Induction of apoptosis in human MDA-MB-231 cells assessed as caspase-8 cleavage after 24 hrs by Western blot analysis; format: functional, cell-based; procedure, shortened: as §1
MDA-MB-231 [9] = assay: Induction of apoptosis in human MDA-MB-231 cells assessed as apoptotic cells after 24 hrs by trypan blue assay; format: functional, cell-based; procedure, shortened: as §2
MDA-MB-231 [10] = assay: Induction of apoptosis in human MDA-MB-231 cells xenografted in SCID mouse assessed as caspase 3 cleavage at 5 mg/kg, iv measured at 4 hrs by Western blot analysis; format: functional, organism-based; parameters: dose 5 mg/kg
Procedure, shortened: (§3)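 SCID mice carried subcutaneous dorsal MDA-MB-231 xenografts (5 × 10⁶ cells with Matrigel). At about 100 mm³, mice got a single iv dose of 5 mg/kg or vehicle. They were sacrificed at set time points, and tumor lysates were Western blotted for cIAP1, XIAP, caspase-3, PARP and cleaved PARP.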

[11] = Elimination half life in Sprague-Dawley rat at […], iv; format: ADME, organism-based; parameters: dose 2.5 mg/kg, route intravenous; settings: in vivo, read-out: beta t1/2 (converted)
Rattus norvegicus [12] = assay: Apparent volume of distribution during terminal phase in Sprague-Dawley rat at […], iv; format: ADME, organism-based; parameters: dose 2.5 mg/kg, route intravenous; settings: in vivo
MDA-MB-231 [13] = assay: Antitumor activity against human MDA-MB-231 cells xenografted in nude immunodeficient mouse assessed as tumor regression at 10 mg/kg/week, iv after 1 week relative to vehicle-treated control; format: functional
Procedure, shortened: (§4)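 5 × 10⁶ MDA-MB-231 cells in 50% Matrigel injected subcutaneously, one tumor per mouse. Dosing began on day 28, at mean tumor volume 100 mm³. Tumor volume and body weight were tracked. Groups were compared by t test.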

MDA-MB-231 [14] = assay: Antitumor activity against human MDA-MB-231 cells xenografted in nude immunodeficient mouse assessed as tumor regression at 3 mg/kg/week, iv after 4 weeks relative to vehicle-treated control; format: functional; procedure, shortened: as §4
MDA-MB-231 [15] = assay: Induction of apoptosis in human MDA-MB-231 cells xenografted in SCID mouse assessed as decrease in XIAP level at 5 mg/kg, iv after 8 to 24 hrs by Western blot analysis; format: functional, organism-based; parameters: dose 5 mg/kg; procedure, shortened: as §3
MDA-MB-231 [16] = assay: Antitumor activity against human MDA-MB-231 cells xenografted in nude immunodeficient mouse assessed as tumor regression at 3 mg/kg/week, iv after 1 week relative to vehicle-treated control; format: functional; procedure, shortened: as §4
[17] = AUC in Sprague-Dawley rat at […], iv; format: ADME, organism-based; parameters: dose 2.5 mg/kg, route intravenous; settings: plasma
MDA-MB-231 [18] = assay: Induction of apoptosis in human MDA-MB-231 cells xenografted in SCID mouse assessed as PARP cleavage at 5 mg/kg, iv after 4 to 24 hrs by Western blot analysis; format: functional, organism-based; parameters: dose 5 mg/kg; procedure, shortened: as §3
MDA-MB-231 [19] = assay: Induction of apoptosis in human MDA-MB-231 cells assessed as cIAP1 degradation at 1 nM after 24 hrs by Western blot analysis; format: functional, cell-based; procedure, shortened: as §1
Mus musculus = assay: Toxicity in nude immunodeficient mouse xenografted with human MDA-MB-231 cells assessed as body weight change at 3 to 10 mg/kg, iv administered every week for 4 weeks measured over 76 days; format: organism-based; parameters: dose 3-10 mg/kg, route intravenous; settings: in vivo, 1824 h; procedure, shortened: as §4
MDA-MB-231 [20] = assay: Antitumor activity against human MDA-MB-231 cells xenografted in nude immunodeficient mouse assessed as tumor regression at 10 mg/kg/week, iv after 4 weeks relative to vehicle-treated control; format: functional; procedure, shortened: as §4
MDA-MB-231 [21] = assay: Induction of apoptosis in human MDA-MB-231 cells xenografted in SCID mouse assessed as cIAP1 degradation at 5 mg/kg, after 2 to 24 hrs by Western blot analysis; format: functional, organism-based; parameters: dose 5 mg/kg; procedure, shortened: as §3
MDA-MB-231 [22] = assay: Antitumor activity against human MDA-MB-231 cells xenografted in nude immunodeficient mouse assessed as tumor growth inhibition at 7.5 mg/kg, iv administered every week for 4 weeks measured over 76 days; format: functional, organism-based; parameters: dose 7.5 mg/kg; procedure, shortened: as §4
MDA-MB-231 [23] = assay: Antitumor activity against human MDA-MB-231 cells xenografted in nude immunodeficient mouse assessed as tumor regression at 7.5 mg/kg, iv administered every week for 4 weeks measured over 76 days; format: functional, organism-based; parameters: dose 7.5 mg/kg; procedure, shortened: as §4

CN[C@@H](C)C(=O)N[C@H]1CCCC[C@H]2CC[C@@H](C(=O)N[C@@H](c3ccccc3)c3cn(CCCCc4ccc(CCCCn5cc([C@@H](NC(=O)[C@@H]6CC[C@@H]7CCCC[C@H](NC(=O)[C@H](C)NC)C(=O)N76)c6ccccc6)nn5)cc4)nn3)N2C1=O
half-life [1]: 8.4 min | Activity (MDA-MB-231 [2]): Active | Activity (MDA-MB-231 [3]): Dose-dependent effect | Activity (MDA-MB-231 [4]): Dose-dependent effect | Vz/F (Rattus norvegicus [5]): 1 L/kg | Activity (MDA-MB-231 [6]): >75% | AUC [7]: 221 ng·h/mL | Activity (MDA-MB-231 [8]): Dose-dependent effect | Activity (MDA-MB-231 [9]): Dose-dependent effect

CN[C@@H](C)C(=O)N[C@H]1CN(C(=O)Nc2ccc(NC(=O)N3CC[C@H]4CC[C@@H](C(=O)NC(c5ccccc5)c5ccccc5)N4C(=O)[C@@H](NC(=O)[C@H](C)NC)C3)cc2)CC[C@H]2CC[C@@H](C(=O)NC(c3ccccc3)c3ccccc3)N2C1=O
Activity (MDA-MB-231 [10]): Active | half-life [11]: 4.9 h | Vz/F (Rattus norvegicus [12]): 0.5 L/kg | Activity (MDA-MB-231 [3]): Dose-dependent effect | Activity (MDA-MB-231 [4]): Dose-dependent effect | Activity (MDA-MB-231 [13]): 88% | Activity (MDA-MB-231 [14]): 93% | Activity (MDA-MB-231 [6]): >75% | Activity (MDA-MB-231 [15]): Active | Activity (MDA-MB-231 [16]): 55% | AUC [17]: 3770 ng·h/mL | Activity (MDA-MB-231 [18]): Active | Activity (MDA-MB-231 [8]): Dose-dependent effect | Activity (MDA-MB-231 [19]): Active | Activity (MDA-MB-231 [9]): Dose-dependent effect | Activity (Mus musculus): Non-toxic | Activity (MDA-MB-231 [20]): 99% | Activity (MDA-MB-231 [21]): Active

CC(=O)O[C@@]12CO[C@@H]1C[C@H](O)[C@@]1(C)C(=O)[C@H](O)C3=C(C)[C@@H](OC(=O)[C@H](O)[C@@H](NC(=O)OC(C)(C)C)c4ccccc4)C[C@@](O)([C@@H](OC(=O)c4ccccc4)[C@H]21)C3(C)C
TGI (MDA-MB-231 [22]): Active | Activity (MDA-MB-231 [23]): inactive
